Data from ChEMBL document CHEMBL4396897, “Potent 5-Cyano-6-phenyl-pyrimidin-Based Derivatives Targeting DCN1-UBE2M Interaction” (J Med Chem, 2019).
Calls of active or inactive are those of the source.

What was measured:
[1] = target: T1, NEDD8-activating enzyme E1 catalytic subunit (Homo sapiens) (UniProt Q8TBC4); assay: Inhibition of NEDD8-activating enzyme E1C (unknown origin) assessed as effect on NEDD8/UBE2M complex formation at 10 to 20 uM pre-incubated for 10 mins followed by Mg-ATP addition after 60 mins by SDS-PAGE analysis
T1 sequence (whole entry): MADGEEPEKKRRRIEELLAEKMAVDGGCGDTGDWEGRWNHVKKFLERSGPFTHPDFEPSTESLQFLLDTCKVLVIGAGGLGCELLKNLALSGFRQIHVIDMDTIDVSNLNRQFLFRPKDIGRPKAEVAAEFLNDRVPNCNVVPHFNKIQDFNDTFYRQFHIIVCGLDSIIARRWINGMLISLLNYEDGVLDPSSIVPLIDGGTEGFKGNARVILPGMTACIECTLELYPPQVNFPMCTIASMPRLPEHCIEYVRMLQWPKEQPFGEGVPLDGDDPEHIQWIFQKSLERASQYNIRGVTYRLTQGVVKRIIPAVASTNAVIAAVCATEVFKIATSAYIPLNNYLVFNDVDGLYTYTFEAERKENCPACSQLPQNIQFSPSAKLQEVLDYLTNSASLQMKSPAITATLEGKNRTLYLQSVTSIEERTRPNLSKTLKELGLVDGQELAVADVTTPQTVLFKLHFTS
In short: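 Cell-free NEDD8~UBE2M formation: NEDD8 E1 mixed with NEDD8, UBE2M and compound (10 and 20µM reference inhibitor, or 1, 10 and 100µM test compound) in reaction buffer, 10 min at room temperature. Started with Mg-ATP, incubated 60 min at 37°C, then 1mM DTT and non-reducing loading buffer added. Resolved on 12% SDS-PAGE.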

[2] = target: T2, DCN1-like protein 1/NEDD8-conjugating enzyme Ubc12 (Homo sapiens) (UniProt Q96GG9+P61081); assay: Inhibition of DCN1-UBE2M protein-protein interaction in human PC9 cells assessed as increase in NQO1 accumulation at 3 uM incubated for 24 hrs by Western blot analysis; format: cell-based
T2 sequence (P61081 whole entry, looked up): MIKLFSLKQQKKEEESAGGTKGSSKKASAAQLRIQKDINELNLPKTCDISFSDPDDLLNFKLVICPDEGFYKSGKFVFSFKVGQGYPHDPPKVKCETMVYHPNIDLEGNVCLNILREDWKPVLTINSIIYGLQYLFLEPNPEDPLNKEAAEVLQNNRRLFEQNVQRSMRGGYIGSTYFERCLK
T2 sequence (Q96GG9 whole entry, looked up): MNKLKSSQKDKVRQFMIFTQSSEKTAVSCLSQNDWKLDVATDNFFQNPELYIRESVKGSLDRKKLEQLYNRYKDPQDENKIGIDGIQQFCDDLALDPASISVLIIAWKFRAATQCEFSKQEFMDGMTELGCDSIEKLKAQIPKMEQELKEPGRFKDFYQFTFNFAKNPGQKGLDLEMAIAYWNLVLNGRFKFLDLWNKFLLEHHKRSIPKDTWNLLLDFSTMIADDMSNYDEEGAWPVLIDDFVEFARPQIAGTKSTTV
In short: (§1)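 H1975 and PC9 cells seeded at 1×10⁶ cells, incubated overnight, then treated 24h with compound (0, 0.3, 1, 10 and 20 μM in methods; 3 μM also listed in text). Lysates cleared at 12,000×g, 20 min, 4°C, protein by BCA, SDS–PAGE, nitrocellulose, primary antibodies overnight at 4°C, HRP secondary, ECL. Densitometry normalised to GAPDH; three experiments.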

[3] = target: T2, DCN1-like protein 1/NEDD8-conjugating enzyme Ubc12 (Homo sapiens); assay: Inhibition of DCN1-UBE2M protein-protein interaction in human NCI-H1975 cells assessed as increase in HO-1 accumulation at 3 uM incubated for 24 hrs by Western blot analysis; format: cell-based; in short: as §1
[4] = target: T2, DCN1-like protein 1/NEDD8-conjugating enzyme Ubc12 (Homo sapiens); assay: Inhibition of DCN1-UBE2M protein-protein interaction in human NCI-H1975 cells assessed as increase in NQO1 accumulation at 3 uM incubated for 24 hrs by Western blot analysis; format: cell-based; in short: as §1
[5] = target: T2, DCN1-like protein 1/NEDD8-conjugating enzyme Ubc12 (Homo sapiens); assay: Inhibition of DCN1-UBE2M protein-protein interaction in human PC9 cells assessed as increase in NRF2 accumulation at 3 uM incubated for 24 hrs by Western blot analysis; format: cell-based; in short: as §1
[6] = target: T2, DCN1-like protein 1/NEDD8-conjugating enzyme Ubc12 (Homo sapiens); assay: Inhibition of DCN1-UBE2M protein-protein interaction in human PC9 cells assessed as increase in HO-1 accumulation at 3 uM incubated for 24 hrs by Western blot analysis; format: cell-based; in short: as §1
[7] = target: T2, DCN1-like protein 1/NEDD8-conjugating enzyme Ubc12 (Homo sapiens); assay: Inhibition of DCN1-UBE2M protein-protein interaction in human NCI-H1975 cells assessed as increase in NRF2 accumulation at 3 uM incubated for 24 hrs by Western blot analysis; format: cell-based; in short: as §1

Measured: inhibition

NS(=O)(=O)OC[C@@H]1C[C@@H](n2ccc3c(N[C@H]4CCc5ccccc54)ncnc32)C[C@@H]1O
active: [1] | [2] | [3] | [4] | [5] | [6] | [7]
